MC4R antag cAMP: MC4R antagonists of cAMP signaling, primary screen, cell-based, TR-FRET, antagonist arm of biased-ligand search; Melanocortin receptor 4 (Homo sapiens), P32245; MC4R-expressing cells, MTII-stimulated cAMP, LANCE TR-FRET; inhibition, % at 6.5 µM; actives 0.48% (n = 360,000);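 active = inhibition above its plate's cutoff, the mean of tested wells on that plate plus 3 SD, cut at about 29% in these data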;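 also: 0% = Melanotan II alone and 100% = Melanotan II plus saturating MCL0020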
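System: U2OS cells stably expressing human melanocortin 4 receptor (MC4R). Reagent: Melanotan II challenge after compound preincubation. Doses: 6.5 µM. Times: 30-min compound, 1-h challenge, 1-h detection, room temperature. Measured by: TR-FRET with Eu-cAMP and labeled anti-cAMP, 671 nm. Replicates: singlicate.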
EBI2 block: EBI2 receptor antagonists, beta-arrestin recruitment, primary screen, cell-based, luminescence, 7a,25-OHC stimulation, uHTS; AID 651636, 2012; 7a,25-OHC stimulated; inhibition, % at 5 µM; actives 0.81% (n = 360,000); in the data active = inhibition above about 38%;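 also: enzyme fragment complementation signal reports receptor beta-arrestin coupling in cells; 0% = agonist plus DMSO wells and 100% = wells without agonist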
Target sequence (P32249 whole entry, looked up, the tested form may be a part): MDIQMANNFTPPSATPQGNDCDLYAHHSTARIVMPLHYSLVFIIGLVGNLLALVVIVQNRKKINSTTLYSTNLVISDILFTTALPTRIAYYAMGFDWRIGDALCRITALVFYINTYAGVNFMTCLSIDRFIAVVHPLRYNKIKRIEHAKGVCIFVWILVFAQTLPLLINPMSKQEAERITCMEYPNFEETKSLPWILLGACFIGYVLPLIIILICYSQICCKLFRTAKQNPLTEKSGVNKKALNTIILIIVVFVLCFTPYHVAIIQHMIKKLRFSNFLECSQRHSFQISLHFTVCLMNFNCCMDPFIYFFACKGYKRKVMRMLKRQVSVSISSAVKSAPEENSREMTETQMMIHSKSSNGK
Myeloid diff MLP: induction of myeloid progenitor differentiation, primary screen, cell-based, flow cytometry, MLPCN library | ER-HoxA9 myeloid progenitors, lysozyme-GFP differentiation | AID 624256, 2012 | actives 1% (n = 360,000) | calls only at 10 µM;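 active = normalized GFP-positive differentiation at or above the plate's own cutoff, the solvent-only control mean plus 3 SD; inconclusive = no clear call, values can overlap the other calls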;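 also: cells exposed to compound for four days before flow analysis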
MC4R ag barr: MC4R agonists recruiting beta-arrestin, primary screen, cell-based, luminescence, agonist arm of biased-ligand search | actives 0.98% (n = 360,000) | Melanocortin receptor 4 (Homo sapiens), P32245 | U2OS MC4R beta-arrestin complementation; percent of melanotan II response, DMSO zero | AID 540308, 2011 | activation, % at 8.9 µM;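 active = activation above a per-plate cutoff, the mean activation of sample wells on that plate plus 3 SD, cut at about 8% in these data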
Granule exo inh: LAMP-1 surface exposure blockers, TALL-104 cells – cell-based, flow cytometry, MLPCN library, primary screen | inhibition, % at 10 µM | TALL-104 LAMP-1 surface exposure; cells stimulated with thapsigargin and PMA | actives 0.66% (n = 360,000) | AID 651702, 2012;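 active = inhibition above about 55%, limit read from the data; inconclusive = no clear call, values can overlap the other calls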
Exocytosis CP01: inhibitors of lytic granule exocytosis, confirmation, TALL-104 cells, flow cytometry, Cherry Pick01 | LAMP-1 externalization; stimulated with PMA plus thapsigargin | shares compounds with Granule exo inh | AID 651954, 2012 | inhibition, % at 10 µM | actives 11% (n = 1,500); in the data active = inhibition above about 60%;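 also: 0% = stimulated vehicle wells and 100% = unstimulated wells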
Starred values were filed as active, the others as inactive; i = inactive; u = inconclusive; x = no result given. Only some compounds are listed: those with a hit (about 3.7% of all), similar ones and a draw of the others.

SMILES | MC4R antag cAMP | EBI2 block | Myeloid diff MLP | MC4R ag barr | Granule exo inh | Exocytosis CP01
Cc1ccc(NC(=O)CSc2nc3ccccc3c(=O)n2CCCN2CCCCC2)cc1Cl | 3.2 | 4.6 | i | 5.9 | 78.8* | 57.9
CCCCCCCCN1C(=O)[C@H](CC(=O)N2CCC(c3ccccc3)CC2)C[C@@]2(C(=O)OC)CC(C)(C)CC=C12 | x | 3.1 | i | x | 1.6 | x
N=c1n(CCN2CCCCC2)c2ccccc2n1CC(=O)c1ccc(Cl)c(Cl)c1 | 9.8 | 16.8 | i | 2.3 | 83.0* | 47.2
Cc1cc(-c2csc3ncnc(N4CCN(C)CC4)c23)cc(C)c1C | 5.3 | 6.4 | i | -0.8 | 96.2* | 1.2
Cn1cc(CCCC(=O)NCc2ccc(F)cc2)c2ccccc21 | -7.0 | 6.6 | i | -2.0 | 1.9 | x
CN(C(=O)c1ccc(OC2CCN(S(=O)(=O)N(C)C)CC2)cc1)C1CCCCC1 | 3.8 | -8.3 | i | -4.2 | 64.0* | -1.2
C[C@@H](c1ccccc1)N1C[C@@H](COCc2ccccc2)Oc2cc(N3CC[C@H](N(C)C)C3)ccc2S1(=O)=O | x | 8.0 | i | x | 69.9* | 16.5
Cc1ccc(OCCC(=O)OCC(=O)NC(=O)c2ccccc2)cc1 | 10.8 | -7.8 | i | -0.5 | 5.4 | x
COc1cc(/C=C(\C#N)C(=O)Nc2ccccn2)ccc1O | 6.5 | 1.3 | i | 1.4 | -0.6 | x
Cc1cnc(C(=O)OCC(=O)NCCc2ccccc2)cn1 | -0.9 | -6.1 | i | -2.1 | 109.6* | -4.3
Cc1cccc(C)c1OCC(O)CN(Cc1ccccc1O)C1CCCCC1 (stereo not given) | -3.8 | 7.8 | i | 0.8 | 57.3* | -3.5
CC(C)CN(C(=O)c1ccc2c(c1)OCCO2)c1c(N)n(Cc2ccccc2)c(=O)[nH]c1=O | 12.9 | -7.0 | i | -0.9 | -3.4 | x
O=S(=O)(N/N=C\c1c(F)cccc1Cl)c1ccc(Cl)cc1 | 1.0 | 2.2 | i | -2.5 | 3.0 | x
CC1CCN(C(=O)/C=C/c2ccc(C(C)(C)C)cc2)CC1 | -6.0 | 19.6 | i | 3.3 | -2.5 | x
O=C1c2cccc3cccc(c23)C(=O)N1c1ccc(O)cc1 | 3.9 | 4.3 | i | -0.8 | 0.5 | x
N#C/C(=C\C1=C(N2CCOCC2)C(=C/c2cccc([N+](=O)[O-])c2)/CC1)C(=O)Nc1ccccc1F | 5.9 | 21.7 | i | -1.4 | 1.9 | x
CC(C)C[C@H]1CN(CCCC[C@H]2CNC(=O)C(=O)N2CCc2ccc(O)cc2)C(=O)C(=O)N1Cc1ccccc1 | x | -0.2 | i | x | -3.9 | x
COc1ccccc1NC(=O)COC(=O)Cn1c(C)csc1=O | -0.1 | -4.3 | i | -1.7 | -0.2 | x
Cc1ccc(S(=O)(=O)N(C)C[C@H]2Oc3ncc(-c4ccccc4)cc3C(=O)N([C@@H](C)CO)C[C@@H]2C)cc1 | 6.7 | 8.2 | i | 0.0 | 10.8 | x
COc1ccc(-n2sc3ccccc3c2=O)cc1 | -8.1 | 14.4 | i | -1.8 | 84.2* | 99.9*
CCOC(=O)c1c(-c2ccc(OC)cc2)oc2ccc(O)cc12 | 24.8 | 15.3 | i | 2.7 | 63.4* | -11.8
COc1ccc(OC)c(Nc2cc(C)nc3ccc(C)cc23)c1 | 4.1 | 2.1 | i | -1.2 | 55.9* | -11.7
Cc1cccc(CN2CCC(C(=O)Nc3cccc(-c4cscn4)c3)CC2)n1 | 2.0 | -1.3 | i | -3.7 | 3.8 | x
COc1ccc(CCNC(=O)c2cc(-c3ccccc3O)n[nH]2)cc1OC | 10.5 | 14.6 | i | -0.5 | 2.2 | x
COc1ccccc1C(=O)N1CCN(c2nc3cc(C)cc(C)c3cc2C#N)CC1 | 2.1 | 2.1 | i | 0.7 | 1.6 | x
COc1ccc(OC)c(NC(=O)c2cccc3c2C(=O)N(C2CCCCC2)C3)c1 | -0.8 | 10.8 | i | -1.8 | 78.3* | -13.4
CCOc1ccc(/C=C(\C#N)C(=O)c2c(C)[nH]c3ccccc23)cc1OC | 1.7 | 23.0 | i | 1.2 | -1.1 | x
CN(C)N1C(=O)c2c(Cl)c(Cl)c(Cl)c(Cl)c2C1=O | 4.1 | -0.7 | i | 0.7 | -3.7 | x
